This is a sample that favours compounds with a hit; in the whole collection about 12% have one here.
CHOP inh = inhibitors of CHOP induction in ER stress response. CHO-K1 CHOP-promoter luciferase, tunicamycin-induced, 15-18 h. 220,000 tested, 3.8% active. AID 2732. inhibition, % at 10 µM;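 active = compounds that reduced the stress-induced luciferase reporter signal by more than about 70% of percent inhibition, limit read from the data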
b-catenin transl = modulators of beta-catenin nuclear translocation | HeLa beta-catenin nuclear translocation, immunofluorescence imaging | nuclear translocation activity, % at 5 µM | 190,000 tested, 0.3% active | AID 1665;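 active = nuclear translocation activity above 50% at 5 µM, with a well cell count of 50 or more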;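 note: per-cell ratio of nuclear to cytoplasmic median beta-catenin stain intensity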
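test system = HeLa cells, endogenous beta-catenin | dosing = single 5 µM dose plus 0.02–20 µM confirmation series | times = compound treatment 24 h, 37°C, 5% CO2 | technique = beta-catenin immunofluorescence imaging with DAPI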
L major viab = reduces viability of Leishmania major promastigotes; 200,000 tested, 9% active; resazurin fluorescence viability; inhibition, % at 10 µM; in the data active = inhibition above about 50%;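 note: promastigotes grown with compound for 44 hours at 28 °C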
Autophagy mod = autophagy modulation, high-content screen; MEF GFP-LC3 puncta imaging; test concentration mostly 10 µM; AID 463193; calls only at 10 µM (by protocol); 190,000 tested, 0.98% active;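 active = percentage of spot-positive cells more than 3 SD above its plate mean, without a fluorescence outlier flag or 80% toxicity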
Dynein cargo inh = dynein cargo transport inhibition; 3617.4 mouse cells, GR-EGFP nuclear translocation imaging; test concentration mostly 20 µM; stimulated with dexamethasone, 1 µM; active compounds read low; z-score, hits read low; 220,000 tested, 0.47% active;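 active = plate z-score of nuclear minus cytoplasmic receptor signal below a set negative limit, without overly bright fluorescence or cell loss, cut at about -3.5 in these data, passing the limit was not always enough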;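 note: z-score of nuclear minus cytoplasmic ring GR-EGFP intensity difference per well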
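Buffer or medium: tet-free, stripped-serum medium; reagent: dexamethasone at 1.0 µM final, 30 min; incubation: 48 h induction, 1 h compound, 30 min dex at 37 °C; measured by: formaldehyde fixation, Hoechst nuclear stain, 10x automated fluorescence imaging; read-out: nuclear-to-cytoplasmic GR-EGFP distribution per well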
MT stabilize HCS = microtubule stabilizers in HeLa cells. HeLa tubulin immunostaining HCS, 24 h; share of cells brighter than vehicle mean+2SD. % tubulin-high responders, % at 10 µM. 200,000 tested, 0.83% active. AID 2205;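 active = plate Z-score above 3 for both tubulin-high and condensed-nucleus cell shares, with cell loss under 80%, at 10 µM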;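 note: anti alpha tubulin signal scored within the nucleus-defined area of each cell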
Large screens that a line does not name were inactive.

CC(=O)N(c1ccccc1)c1nc(/C=C/C(=O)Nc2c(C)cc(C)cc2C)cs1	none
CN(C)c1cccc(C(=O)OCc2cc(=O)oc3cc(O)ccc23)c1	CHOP inh 90.1
CCOc1nc(NC(=O)NC(=O)c2ccccc2)nc(-c2ccccc2)n1	Autophagy mod active
Fc1ccc(Cn2nnnc2C(c2ccc(Cl)cc2)N2CCSCC2)cc1 (stereo not given)	L major viab 99
COc1ccc(C(=O)NN=C(Cc2ccccc2)Cc2ccccc2)cc1OC	L major viab 51.0 (no result: b-catenin transl)
O=S(=O)(c1ccc2nc(-c3ccccc3)[nH]c2c1)N1CCN(c2ccc(Cl)cc2)CC1	CHOP inh 105.2, MT stabilize HCS 16.0
O=C1c2ccccc2C(=O)c2c1ncn2-c1ccccc1	L major viab 54.8
S=C(NC1CCCC1)N1CCN(C/C=C/c2ccccc2)CC1	L major viab 81
CCOc1ccc(-c2nc(-c3ccccc3)no2)cc1OCC	none (no result: b-catenin transl)
COc1ccc(OC)c(Nc2nc3nonc3nc2N2CCCC(C)C2)c1 (stereo not given)	CHOP inh 77.3, Autophagy mod active
CC(C)(C)C1=CC(=Nc2ccccc2N)C=C(C(C)(C)C)C1=O	none
COc1ccc(C)cc1Nc1ccc(C(=O)O)cc1[N+](=O)[O-]	none
CC(C)(C)c1ccc(-c2nc(-c3ccncc3)no2)cc1	CHOP inh 82
O=C(CCCn1c(=O)c2ccccc2n(Cc2cccc(F)c2)c1=O)NC1CCN(Cc2ccccc2)CC1	none
COc1ccccc1NC(=O)c1ccc(Br)o1	none (no result: b-catenin transl)
CCOCCCn1c(SCC(=O)Nc2cc(C(C)(C)C)nn2-c2ccccc2)nc2ccccc2c1=O	L major viab 72
O=C(CSc1nnc(NC(=O)c2ccc(S(=O)(=O)N3CCOCC3)cc2)s1)Nc1ccccc1C(F)(F)F	L major viab 92
O=C(CC1CC2CCC1C2)OCC(=O)c1c[nH]c2ccccc12 (stereo not given)	L major viab 72.1
Cc1ccccc1NC(=S)N/N=C1\CC(C)(C)Oc2ccc(O)cc21	L major viab 84
CC(C)CC(=O)Nc1nc2ccc(S(=O)(=O)N3CCOCC3)cc2s1	MT stabilize HCS 49.2
O=C(NC1CCCCC1)c1ccccc1NC(=S)NC(=O)C1CCC1	none
CC(C)OC(=O)CC1C(=O)NCCN1C(=S)NC(=O)c1ccc(F)cc1 (stereo not given)	none
CCOc1ccc(CNc2ccc(CNc3ncn[nH]3)cc2)cc1	none
O=C(Nc1ccsc1C(=O)NC1CCCCC1)c1ccc(F)cc1	CHOP inh 70 (no result: b-catenin transl)
COC(=O)C1=CN(c2ccc(OC)cc2)C=C(C(=O)OC)C1c1ccc(C)c([N+](=O)[O-])c1	L major viab 99
COc1ccc(-c2noc(-c3ccccc3C(=O)Nc3cccnc3)n2)cc1OC	L major viab 71
C=C(C)COc1ccc(-c2[nH]ncc2-c2ccc(Br)cc2)c(O)c1	CHOP inh 106, MT stabilize HCS 19
O=C(COC(=O)C12CC3CC(CC(C3)C1)C2)Nc1ncc(Cl)cc1Cl	none
CC(NC(=O)C(Cc1ccccc1)NC(=O)c1ccccc1)C(=O)O (stereo not given)	L major viab 84.8
COc1ccc(Cl)cc1-n1c(C)cc(C=O)c1C	L major viab 78
Cc1ccc(CSc2ncn(-c3ccccc3)n2)cc1	none
O=C(/C=C/c1ccc2c(c1)OCO2)c1ccco1	none
O=C1CCCCC1C(Nc1ccc(Cl)cc1)c1ccccc1 (stereo not given)	CHOP inh 94
COC(=O)c1cc(OC)c(OC)cc1NC(=S)N1CCCCC1	L major viab 89
Cc1ccccc1NC(=S)NC(=O)CCc1ccccc1	L major viab 100
Cc1ccc2c(c1)N(Cc1ccc3c(c1)OCO3)C(=O)C(C)O2 (stereo not given)	none
S=C(Nc1ccc(Nc2ccccc2)cc1)Nc1ccccn1	none
COCCNC(=O)CS(=O)(=O)Cc1nc(-c2ccc(C)cc2)oc1C	none (no result: b-catenin transl)
CC/C(=C(\c1ccccc1)c1ccc(OCCN(C)C)cc1)c1ccccc1	none (no result: b-catenin transl, L major viab, Autophagy mod, Dynein cargo inh, MT stabilize HCS)
O=C(CCc1ccccc1)Nc1nc2nc(-c3ccccc3)cc(=O)n2[nH]1	none
COc1cc2c(cc1OC)C(C)N(C(=O)c1cccc([N+](=O)[O-])c1)CC2 (stereo not given)	none
CC(C)c1ccc(NC(=O)N2CCCC2C(=O)Nc2ccc(-n3cnnn3)cc2)cc1 (stereo not given)	L major viab 66
CCCCN(C(=O)CSc1nnnn1C)c1c(N)n(Cc2ccccc2)c(=O)[nH]c1=O	none (no result: L major viab, Autophagy mod, MT stabilize HCS)
C=CCn1c(SCC(=O)Nc2sccc2C(N)=O)nc2ccc(Cl)cc2c1=O	CHOP inh 78
CN(C(=S)NC(=O)CCCOc1ccc(Cl)cc1Cl)c1ccccc1	none
COc1ccccc1C1=NOC(Cn2c(NCCCO)nc3c2c(=O)n(C)c(=O)n3C)C1 (stereo not given)	none (no result: L major viab, Autophagy mod, MT stabilize HCS)
Nc1nc(-c2ccc(F)cc2)cc(C(F)(F)F)n1	none
C=CCN1CC(O)=C(c2ccccc2)C1=N	MT stabilize HCS 34
CCOC(=O)C1CCN(c2nc3ccccc3nc2C(C#N)C(=O)OC(C)C)CC1 (stereo not given)	Autophagy mod active
Cc1nn(-c2nnc(NCc3ccccc3)nn2)c(C)c1Br	CHOP inh 73, L major viab 84
O=C(NC(=S)N(CCO)Cc1ccccc1)c1cc(Br)ccc1Cl	none
CC1CN(Cc2cn(C)nc2-c2ccc(Oc3ccccc3)cc2)CCN1C (stereo not given)	none
COc1cccc(NC(=O)NCCc2ccc(Cl)cc2)c1	none
COc1ccc(NC(=S)N/N=C2/CCCc3c(C)cc(C)cc32)cc1	CHOP inh 77
C=CCn1c(=O)/c(=C/c2cc(OC)c(OC)c(OC)c2)s/c1=C(/C#N)c1nc2ccccc2n1C	none
CS(=O)(=O)N1CCN(C(=O)c2cc(-c3ccncc3)nc3ccc(Cl)cc23)CC1	none
Cn1cc(C(=O)N/N=C/c2c(O)ccc3ccccc23)ccc1=O	L major viab 99
Cn1c(N)c(C(=O)/C=C/c2ccccc2)c(=O)[nH]c1=O	none (no result: L major viab, Autophagy mod, MT stabilize HCS)
CCN(CC)C(=O)c1[nH]cnc1C(=O)N[C@@H](CC(C)C)C(=O)OCc1ccccc1	none
COc1ccc(N2CCN(Cc3nc4scc(-c5ccccc5)c4c(=O)[nH]3)CC2)cc1	L major viab 62 (no result: b-catenin transl)
CCN(CC(=O)Nc1ccccc1OC)CC(=O)Nc1ccccc1-c1ccccc1	MT stabilize HCS 20
Cc1cc(OCCCCCN2CCCC2)ccc1Cl	L major viab 99.3
O=c1nc(-c2ccccc2)nc(-c2ccccc2)[nH]1	none (no result: L major viab, Autophagy mod, MT stabilize HCS)
COc1ccccc1N(CC(=O)NCC1CCCO1)C(=O)CNS(=O)(=O)c1ccc(Cl)cc1 (stereo not given)	none (no result: L major viab, Autophagy mod, MT stabilize HCS)
COc1ccccc1NC(C)C(=O)Nc1ccc(C(C)=O)cc1 (stereo not given)	none (no result: b-catenin transl)
